Measurements of several laboratories.
Protocols differ between the studies behind these lines.
Organism: Escherichia coli
Effect on: microbial growth

SMILES	method	cell line	strain	time	notes	MIC
CC1=NN(CNc2c(O)c(S(=O)(=O)O)cc3ccccc23)C(=O)C1=NNn1c(-c2ccccc2)nc2ccccc2c1=O	broth dilution			24 h		41.8 µM
Cc1ccc2nc(-c3ccc(Cl)cc3)[nH]c2c1	broth dilution		ATCC25922			256 µg/mL
CC(C)Oc1c(NC(=O)c2ccc(NC(=O)[C@H](CC(N)=O)NC(=O)c3ccc(NC(=O)c4cccc(N)c4)cc3)cc2)ccc(C(=O)Nc2ccc(C(=O)O)cc2)c1O			DSM1116			32 µg/mL
C=CCn1c(-c2ccc(Cl)cc2)nc2ccc(C)cc21	broth dilution		ATCC25922			256 µg/mL
NC1CCCCc2c1[nH]c1cc(Cl)c(Cl)cc21 (centres unmarked)	broth dilution		ATCC25922			8 µg/mL
Clc1cccc(NCc2ccc(Oc3ccccn3)cc2)c1						> 25 µg/mL
O=C(CCc1cc(O)c(O)c(O)c1)NCCCCCCCC[P+](c1ccccc1)(c1ccccc1)c1ccccc1.[Br-]	broth dilution		ATCC25922	18 h		> 32 µg/mL
Brc1cccc(NCc2ccc(Oc3ccccn3)cc2)c1						> 50 µg/mL
CCCCCCC/C=C/C(=O)N1C(=O)/C(=C(\O)c2ccccc2)C(=O)C1CC(C)C (centres unmarked)		K12	K12			> 200 µg/mL
Brc1ccc(NCc2ccc(Oc3ccccn3)cc2)cc1						> 25 µg/mL
CCCCCCC/C=C/C(=O)N1C(=O)/C(=C(\O)c2ccc(OCOCCOC)cc2)C(=O)C1CC(C)C (centres unmarked)		K12	K12			> 200 µg/mL
C[C@H]1[C@H](NC(=O)/C(=N\OC(C)(C)C(=O)O)c2csc(N)n2)C(=O)N1S(=O)(=O)O	agar dilution		ATCC25			0.06 µg/mL
O=C(Nc1ccc([N+](=O)[O-])cc1F)c1ccccc1O	broth dilution		ATCC25922			> 64 µg/mL
O=C(CCCCCC[P+](c1ccccc1)(c1ccccc1)c1ccccc1)Nc1cc(O)c(O)c(O)c1.[Br-]	broth dilution		ATCC25922	18 h		> 32 µg/mL
Cc1c(CN(C)C(=O)/C=C/c2cnc3c(c2)CC(NC(=O)OC(C)(C)C)C(=O)N3)oc2ccccc12 (centres unmarked)	broth dilution		MG1655		clinical isolate	> 32 µg/mL
CC(C)Oc1c(N)ccc(C(=O)Nc2ccc(C(=O)N[C@@H](CC(N)=O)C(=O)Nc3ccc(C(=O)Nc4ccc(C(=O)Nc5ccc(C(=O)O)cc5)c(O)c4OC(C)C)cc3)cc2)c1O			DSM1116			2 µg/mL
CC1(C)S[C@@H]2[C@H](NC(=O)[C@H](N)c3ccccc3)C(=O)N2[C@H]1C(=O)O	broth dilution		MG1655			4 µg/mL
O=[N+]([O-])c1ccc(-c2nc3cc(F)ccc3[nH]2)o1	broth dilution		ATTC25922			4 µg/mL
C/C(=C\c1ccc(O)cc1)C(=O)Nc1ccc(C(=O)N[C@@H](CC(N)=O)C(=O)Nc2ccc(C(=O)Nc3ccc(C(=O)Nc4ccc(C(=O)O)cc4)c(O)c3OC(C)C)cc2)cc1			DSM1116			0.25 µg/mL
CCCCCCC#Cc1cncc(-c2nnc(SCc3ccc(Cl)c(F)c3)n2C)c1						≥ 20 µg/mL
Cc1ccc2nc(-c3c4ccccc4cc4ccccc34)[nH]c2c1	broth dilution		ATCC25922			128 µg/mL
CNc1cccc2cc(C(=O)Nc3ccc(C(=O)O)cc3)c(=O)[nH]c12	broth dilution		ATCC25922			64 µg/mL
CC(C)COc1c(NC(=O)c2ccc(NC(=O)[C@H](CC(N)=O)NC(=O)c3ccc(NC(=O)c4ccc(C#N)cc4)cc3)cc2)ccc(C(=O)Nc2ccc(C(=O)O)cc2)c1O			DSM1116			0.25 µg/mL
N=C(N)c1ccc(OCc2cc(Br)cc(COc3ccc(C(=N)N)cc3)c2)cc1	broth dilution		ATCC25922			100 µg/mL
CNC(=O)c1cc(Oc2ccc(NC(=O)Nc3ccc(Cl)c(C(F)(F)F)c3)cc2)ccn1			CFT073			> 100 µM
Cc1ccc2nc(-c3cccc(O)c3)[nH]c2c1	broth dilution		ATCC25922			64 µg/mL
C[C@@H](O)[C@H]1C(=O)N2C(C(=O)O)=C(S[C@@H]3CN[C@H](C(=O)N(C)C)C3)[C@H](C)[C@H]12	broth dilution		ATCC25922			≤ 0.125 µg/mL

SMILES	method	cell line	strain	time	notes	MIC
N=C(N)c1ccc(OCc2ccc(-c3ccccc3)cc2COc2ccc(C(=N)N)cc2)cc1	broth dilution		W3110			> 200 µg/mL
CSc1ccc(-c2nc3ccccc3[nH]2)cc1	broth dilution		ATCC25922			64 µg/mL
CC(NCCCN)c1cc2cc(Br)ccc2[nH]1 (centres unmarked)	broth dilution		ATCC25922			128 µg/mL
CCCCCCC/C=C/C(=O)N1C(=O)/C(=C(\O)c2ccncc2)C(=O)C1CC(C)C (centres unmarked)		K12	K12			> 200 µg/mL
N=C(N)c1cccc(OCCCCCOc2cccc(C(=N)N)c2)c1			BW25113			> 200 µg/mL
Cc1ccc2nc(-c3ccc([N+](=O)[O-])cc3)n(Cc3ccc(Cl)cc3)c2c1	broth dilution		ATCC25922			64 µg/mL
CC(=O)NCN1N=C(C)C(=NNn2c(-c3ccccc3)nc3ccccc3c2=O)C1=O	broth dilution			24 h		59.9 µM
CC1(C)S[C@@H]2[C@H](NC(=O)[C@H](N)c3ccccc3)C(=O)N2[C@H]1C(=O)O	broth dilution		ATCC25922			8 µg/mL
CC(C)Oc1c(NC(=O)c2ccc(NC(=O)[C@H](CC(N)=O)NC(=O)c3ccc(NC(=O)c4ccc(C#N)cc4)cc3)cc2)ccc(C(=O)Nc2ccc(C(=O)O)cc2)c1O			ATCC25922			0.02 µg/mL
Cc1ccc(C)n1-c1ccc(C(=O)NNC=O)cc1	broth dilution		ATCC10536	18 h		31.2 µg/mL
Clc1ccc(-c2nc3ccccc3n2Cc2ccccc2)cc1Cl	broth dilution		ATCC25922			64 µg/mL
CC(C)Oc1c(NC(=O)c2ccc(NC(=O)[C@H](CC(N)=O)NC(=O)c3ccc(NC(=O)Cc4ccc(C#N)cc4)cc3)cc2)ccc(C(=O)Nc2ccc(C(=O)O)cc2)c1O			DSM1116			1 µg/mL
N=C(N)c1ccc(OCCCCCOc2ccc(C(=N)N)cc2)cc1	broth dilution		W3110			> 200 µg/mL
Cc1ccc(C)n1-c1ccc(-c2n[nH]c(=S)[nH]2)cc1	broth dilution		ATCC10536	18 h		8 µg/mL
N=C(N)c1ccc(OCCC(CCOc2ccc(C(=N)N)cc2)c2ccccc2)cc1 (centres unmarked)	broth dilution		BW25113			> 200 µg/mL
COc1c(C)c(OC)c(C(=O)/C=C/c2ccccc2)c(OC)c1C	broth dilution		ATCC25922			5000 µg/mL
N=C(N)c1ccc(OCc2cc(COc3ccc(C(=N)N)cc3)cc(-c3ccccc3)c2)cc1	broth dilution		ATCC25922			100 µg/mL
CCCCCCCCCCCC(=O)Oc1c(C)c(O)c(C(=O)/C=C/c2ccccc2)c(OC)c1C	broth dilution		ATCC25922			5000 µg/mL
C[C@H](CCC(=O)NCCCNCCCCNCCCN)[C@H]1CC[C@H]2[C@@H]3[C@H](O)C[C@@H]4C[C@H](O)CC[C@]4(C)[C@H]3C[C@H](O)[C@]12C	broth dilution		MG1655	20 h		> 256 µg/mL
Cc1ccc(C)n1-c1ccc(-c2nnc(-c3ccccc3[N+](=O)[O-])[nH]2)cc1	broth dilution		ATCC10536	18 h		250 µg/mL
COc1c(C)c(O)c(C)c(O)c1C(=O)/C=C/c1ccccc1	broth dilution		ATCC25922			1250 µg/mL
CC(C)Oc1c(NC(=O)c2ccc(NC(=O)[C@H](CC(N)=O)NC(=O)c3ccc(NC(=O)c4ccc(N)cc4)cc3)cc2)ccc(C(=O)Nc2ccc(C(=O)O)cc2)c1O			DSM1116			2 µg/mL
N=C(N)c1ccc(OCc2ccccc2COc2ccc(C(=N)N)cc2)cc1	broth dilution		BW25113			> 200 µg/mL
Cc1ccc2nc(-c3ccc(Cl)cc3Cl)[nH]c2c1	broth dilution		ATCC25922			64 µg/mL
CC(C)Oc1c(NC(=O)c2ccc(NC(=O)[C@H](CC(N)=O)NC(=O)c3ccc(C#Cc4ccc(C#N)cc4)cc3)cc2)ccc(C(=O)Nc2ccc(C(=O)O)cc2)c1O			DSM1116			0.06 µg/mL
N=C(N)c1ccc(OCc2cccc(COc3ccc(C(=N)N)cc3)c2)cc1	broth dilution		BW25113			> 200 µg/mL
